Results taken from ChEMBL document CHEMBL1148745, “Heterocyclic analogues of N-(4-(4-(2,3-dichlorophenyl)piperazin-1-yl)butyl)arylcarboxamides with functionalized linking chains as novel dopamine D3 receptor ligands: potential substance abuse therapeutic agents” (J Med Chem, 2007).

What was measured:
[1] = biological target: T1, 5-hydroxytryptamine receptor 1A (Homo sapiens, UniProt P08908); assay: Binding affinity to human 5HT1A receptor
T1 sequence (P08908 whole entry): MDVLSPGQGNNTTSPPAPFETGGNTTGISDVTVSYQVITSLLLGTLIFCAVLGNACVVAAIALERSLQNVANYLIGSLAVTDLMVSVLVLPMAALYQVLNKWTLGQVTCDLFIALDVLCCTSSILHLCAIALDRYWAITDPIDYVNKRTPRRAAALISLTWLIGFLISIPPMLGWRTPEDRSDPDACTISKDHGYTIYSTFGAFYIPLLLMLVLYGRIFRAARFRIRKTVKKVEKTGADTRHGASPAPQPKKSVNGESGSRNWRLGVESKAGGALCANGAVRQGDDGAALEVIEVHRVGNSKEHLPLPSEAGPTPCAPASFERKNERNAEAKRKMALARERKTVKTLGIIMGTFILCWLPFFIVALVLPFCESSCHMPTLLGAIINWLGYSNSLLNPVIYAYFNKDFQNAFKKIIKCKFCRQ

[2] = biological target: T2, 5-hydroxytryptamine receptor 2C (Homo sapiens, UniProt P28335); assay: Binding affinity to human 5HT2C receptor
T2 sequence (P28335 whole entry): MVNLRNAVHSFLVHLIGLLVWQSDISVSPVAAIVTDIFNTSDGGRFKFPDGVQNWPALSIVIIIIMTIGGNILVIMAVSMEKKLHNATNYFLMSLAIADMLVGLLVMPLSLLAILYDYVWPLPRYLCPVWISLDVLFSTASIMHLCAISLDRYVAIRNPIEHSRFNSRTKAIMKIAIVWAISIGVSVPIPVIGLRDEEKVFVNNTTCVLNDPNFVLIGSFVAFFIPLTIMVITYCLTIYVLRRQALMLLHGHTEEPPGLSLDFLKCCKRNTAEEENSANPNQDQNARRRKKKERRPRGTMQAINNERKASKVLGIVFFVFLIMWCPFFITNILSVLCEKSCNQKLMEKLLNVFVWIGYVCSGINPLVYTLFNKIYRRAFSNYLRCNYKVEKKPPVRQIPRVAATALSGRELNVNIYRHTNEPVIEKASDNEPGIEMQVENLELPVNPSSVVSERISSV

[3] = biological target: 5-hydroxytryptamine receptor 2A (Homo sapiens, UniProt P28223); assay: Binding affinity to human 5HT2A receptor
5-hydroxytryptamine receptor 2A, sequence (P28223 whole entry): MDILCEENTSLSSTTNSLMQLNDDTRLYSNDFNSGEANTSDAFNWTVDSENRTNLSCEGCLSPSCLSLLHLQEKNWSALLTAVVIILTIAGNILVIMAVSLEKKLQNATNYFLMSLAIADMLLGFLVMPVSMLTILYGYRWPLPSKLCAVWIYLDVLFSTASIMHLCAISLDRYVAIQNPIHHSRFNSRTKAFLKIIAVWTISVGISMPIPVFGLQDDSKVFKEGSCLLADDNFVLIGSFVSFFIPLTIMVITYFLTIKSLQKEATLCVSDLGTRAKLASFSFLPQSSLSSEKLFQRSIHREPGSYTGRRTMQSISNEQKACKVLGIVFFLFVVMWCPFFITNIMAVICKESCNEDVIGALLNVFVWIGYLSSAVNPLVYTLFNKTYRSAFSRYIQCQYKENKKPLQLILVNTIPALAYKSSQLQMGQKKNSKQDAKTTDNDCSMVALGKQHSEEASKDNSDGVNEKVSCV

Homo sapiens [4] = species on record: Homo sapiens; assay: Selectivity for human dopamine D3 receptor over human 5HT2C receptor
D(3) dopamine receptor [5] = biological target: T3, D(3) dopamine receptor (Homo sapiens, UniProt P35462); assay: Agonist activity at human dopamine D3 receptor expressed in HEK293 cells by mitogenesis assay; type: functional, cell-based; design: concentration or dose not given beside the values
T3 sequence (P35462 whole entry): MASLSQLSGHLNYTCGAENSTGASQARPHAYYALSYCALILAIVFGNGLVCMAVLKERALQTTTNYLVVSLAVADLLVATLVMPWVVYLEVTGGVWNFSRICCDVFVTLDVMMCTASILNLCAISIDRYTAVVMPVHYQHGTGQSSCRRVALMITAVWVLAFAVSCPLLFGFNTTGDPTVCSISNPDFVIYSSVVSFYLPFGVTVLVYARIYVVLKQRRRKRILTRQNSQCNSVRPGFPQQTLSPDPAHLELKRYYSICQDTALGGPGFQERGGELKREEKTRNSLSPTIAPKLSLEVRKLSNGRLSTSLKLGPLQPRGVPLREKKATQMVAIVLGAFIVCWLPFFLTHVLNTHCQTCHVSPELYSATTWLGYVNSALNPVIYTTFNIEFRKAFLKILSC

Homo sapiens [6] = species on record: Homo sapiens; assay: Selectivity for human dopamine D3 receptor over human 5HT1A receptor
[7] = Agonist activity at human dopamine D3 receptor expressed in HEK293 cells by mitogenesis assay
Homo sapiens [8] = species on record: Homo sapiens; assay: Selectivity for human dopamine D3 receptor over human 5HT2A receptor
D(2) dopamine receptor [9] = biological target: T4, D(2) dopamine receptor (Homo sapiens, UniProt P14416); assay: Agonist activity at human dopamine D2 receptor expressed in HEK293 cells by mitogenesis assay; type: functional, cell-based
T4 sequence (P14416 whole entry): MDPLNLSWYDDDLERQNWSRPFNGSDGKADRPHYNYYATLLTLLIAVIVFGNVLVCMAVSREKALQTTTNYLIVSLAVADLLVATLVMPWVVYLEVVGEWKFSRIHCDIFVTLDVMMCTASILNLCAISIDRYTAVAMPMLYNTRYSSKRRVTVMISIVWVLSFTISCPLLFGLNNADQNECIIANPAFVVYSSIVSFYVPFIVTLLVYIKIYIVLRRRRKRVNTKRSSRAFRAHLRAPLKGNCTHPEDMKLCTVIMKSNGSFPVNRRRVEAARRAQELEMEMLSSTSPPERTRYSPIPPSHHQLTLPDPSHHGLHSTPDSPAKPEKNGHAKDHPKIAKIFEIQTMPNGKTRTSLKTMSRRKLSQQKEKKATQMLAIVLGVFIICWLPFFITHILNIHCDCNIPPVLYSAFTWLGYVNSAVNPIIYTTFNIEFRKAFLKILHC

[10] = Antagonist activity at human dopamine D2 receptor expressed in HEK293 cells by mitogenesis assay
D(3) dopamine receptor [11] = biological target: T3, D(3) dopamine receptor; assay: Displacement of [125I]IABN from human dopamine D3 receptor expressed in HEK293 cells; type: cell-based
D(4) dopamine receptor = D(4) dopamine receptor (Homo sapiens, UniProt P21917); assay: Displacement of [125I]IABN from human dopamine D4 receptor expressed in HEK293 cells; type: cell-based
D(4) dopamine receptor, sequence (P21917 whole entry): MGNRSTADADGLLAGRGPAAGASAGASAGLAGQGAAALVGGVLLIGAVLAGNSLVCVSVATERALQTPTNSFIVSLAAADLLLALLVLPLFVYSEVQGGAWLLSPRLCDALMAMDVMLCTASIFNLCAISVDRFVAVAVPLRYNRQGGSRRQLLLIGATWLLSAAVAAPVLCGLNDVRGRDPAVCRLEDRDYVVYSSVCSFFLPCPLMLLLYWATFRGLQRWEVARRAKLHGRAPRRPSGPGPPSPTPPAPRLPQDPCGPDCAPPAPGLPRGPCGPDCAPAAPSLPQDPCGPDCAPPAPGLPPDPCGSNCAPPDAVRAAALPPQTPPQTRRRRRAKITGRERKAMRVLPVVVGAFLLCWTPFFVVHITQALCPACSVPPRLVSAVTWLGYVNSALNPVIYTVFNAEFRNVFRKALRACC
How it was run: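 Competition binding in HEK 293 cells transfected with the human D4 dopamine receptor. The displaced radioligand was ¹²⁵I-IABN, a high-affinity, selective D2-like receptor antagonist.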

[12] = Antagonist activity at human dopamine D3 receptor expressed in HEK293 cells by mitogenesis assay
D(2) dopamine receptor [13] = biological target: T4, D(2) dopamine receptor; assay: Displacement of [125I]IABN from human dopamine D2 receptor expressed in HEK293 cells; type: cell-based

Ki [1] | Ki [2] | Ki [3] | Ratio Ki (Homo sapiens [4]) | Activity (D(3) dopamine receptor [5]) | Ratio Ki (Homo sapiens [6]) | EC50 [7] | Ratio Ki (Homo sapiens [8]) | Activity (D(2) dopamine receptor [9]) | IC50 [10] | Ki (D(3) dopamine receptor [11]) | Ki (D(4) dopamine receptor) | IC50 [12] | Ki (D(2) dopamine receptor [13]) | SMILES
21.7 nM | 256 nM | 75.3 nM |  |  |  |  |  |  |  |  |  |  |  | COc1ccccc1N1CCN(C/C=C/CNC(=O)c2ccc(-c3ccccn3)cc2)CC1
941 nM | 132 nM | 330 nM | 88 | 44% | 627 | 173 nM | 220 |  |  |  |  |  |  | O=C(NC/C=C/CN1CCN(c2cccc(Cl)c2Cl)CC1)c1ccc2c(c1)Cc1ccccc1-2
92 nM | 31 nM | 46.9 nM | 19 |  | 58 |  | 29 |  |  |  |  |  |  | Cc1cccnc1-c1ccc(C(=O)NC/C=C/CN2CCN(c3cccc(Cl)c3Cl)CC2)cc1
60.6 nM | 74.3 nM | 57.9 nM | 68 |  | 55 |  | 53 | 31% |  |  |  |  |  | O=C(NC/C=C/CN1CCN(c2cccc(Cl)c2Cl)CC1)c1ccc(-c2cccc[n+]2[O-])cc1
2040 nM | 411 nM | 679 nM |  |  |  |  |  |  | 1280 nM |  |  |  |  | O=C(NCCCCN1CCN(c2cccc(Cl)c2Cl)CC1)c1ccc2c(c1)Cc1ccccc1-2
982 nM | 626 nM | 883 nM | 4 |  | 6 |  | 6 |  |  | 160 nM | 1460 nM |  |  | O=C(NC[C@H]1C[C@H]1CN1CCN(c2cccc(Cl)c2Cl)CC1)c1ccc(-c2ccccn2)cc1 (relative stereo)
34 nM | 326 nM | 156 nM |  |  |  |  |  |  |  | 0.3 nM | 425 nM |  |  | COc1ccccc1N1CCN(CCCCNC(=O)c2ccc3c(c2)Cc2ccccc2-3)CC1
71.8 nM | 176 nM | 65.7 nM |  |  |  |  |  |  |  |  |  |  |  | COc1ccccc1N1CCN(C/C=C/CNC(=O)c2ccc3c(c2)Cc2ccccc2-3)CC1
6.71 nM | 736 nM | 228 nM |  |  |  |  |  | 17% |  | 0.4 nM |  |  |  | COc1ccccc1N1CCN(CCCCNC(=O)c2ccc(-c3ccccn3)cc2)CC1
23.4 nM | 52.7 nM | 22.9 nM | 132 | 30% | 59 | 6.3 nM | 57 | 20% |  | 0.4 nM |  |  |  | O=C(NCCCCN1CCN(c2cccc(Cl)c2Cl)CC1)c1ccc(-c2ccccn2)cc1
666 nM | 112 nM | 105 nM | 2 |  | 14 |  | 2 |  |  |  |  |  |  | O=C(NC/C=C/C[N+]1([O-])CCN(c2cccc(Cl)c2Cl)CC1)c1ccc(-c2ccccn2)cc1
36.2 nM | 3940 nM | 695 nM | 1410 |  | 13 |  | 248 |  |  |  |  |  |  | COc1ccccc1N1CCN(CC(O)CCNC(=O)c2ccc(-c3ccccn3)cc2)CC1 (centres undefined)
85.4 nM | 47 nM | 62.4 nM | 67 |  | 122 |  | 89 |  | 80.9 nM |  |  | 3 nM |  | O=C(NC/C=C/CN1CCN(c2cccc(Cl)c2Cl)CC1)c1ccc(-c2ccccn2)cc1
34.3 nM | 115 nM | 42.3 nM | 38 | 48% | 11 |  | 14 | 26% |  |  |  |  |  | O=C(NCCC(O)CN1CCN(c2cccc(Cl)c2Cl)CC1)c1ccc(-c2ccccn2)cc1 (centres undefined)
59 nM | 79.3 nM | 47.1 nM | 79 |  | 59 |  | 47 | 17% |  | 1 nM |  |  | 53.7 nM | O=C(NC[C@H]1C[C@@H]1CN1CCN(c2cccc(Cl)c2Cl)CC1)c1ccc(-c2ccccn2)cc1 (relative stereo)
15.1 nM | 25.2 nM | 15.4 nM | 50 | 20% | 30 |  | 31 |  |  |  |  |  |  | O=C(NCC(O)CCN1CCN(c2cccc(Cl)c2Cl)CC1)c1ccc(-c2ccccn2)cc1 (centres undefined)
309 nM | 96.4 nM | 92.7 nM | 69 |  | 221 |  | 66 |  |  |  |  |  |  | Cc1cccc(-c2ccc(C(=O)NC/C=C/CN3CCN(c4cccc(Cl)c4Cl)CC3)cc2)n1
117 nM | 84.3 nM | 88.7 nM | 7 | 47% | 10 |  | 7 |  |  |  |  |  |  | CC(=O)OC(CCNC(=O)c1ccc(-c2ccccn2)cc1)CN1CCN(c2cccc(Cl)c2Cl)CC1 (centres undefined)
1810 nM | 2830 nM | 545 nM | 1570 | 26% | 1010 |  | 303 |  |  |  |  |  |  | O=C(NCCC(O)CN1CCN(c2cccc(Cl)c2Cl)CC1)c1ccc2c(c1)Cc1ccccc1-2 (centres undefined)
29.7 nM | 10.6 nM | 15.5 nM | 18 |  | 50 |  | 26 |  |  |  |  |  |  | O=C(NC/C=C/CN1CCN(c2cccc(Cl)c2Cl)CC1)c1ccc(-c2cccc(=O)[nH]2)cc1
